Consider 88 compounds from PubChem BioAssay AID652000 (Sanford-Burnham Center for Chemical Genomics, 2013).

In all, about 2,400 compounds went through this assay and fewer than 10 were called active. These entries were drawn from the full list. Unmarked numbers belong to inactive results.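 The calls were made as follows: active = activation of at least 50%; inactive = the rest.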

Sequence of G-protein coupled receptor 183 (Homo sapiens) (P32249 whole entry, looked up): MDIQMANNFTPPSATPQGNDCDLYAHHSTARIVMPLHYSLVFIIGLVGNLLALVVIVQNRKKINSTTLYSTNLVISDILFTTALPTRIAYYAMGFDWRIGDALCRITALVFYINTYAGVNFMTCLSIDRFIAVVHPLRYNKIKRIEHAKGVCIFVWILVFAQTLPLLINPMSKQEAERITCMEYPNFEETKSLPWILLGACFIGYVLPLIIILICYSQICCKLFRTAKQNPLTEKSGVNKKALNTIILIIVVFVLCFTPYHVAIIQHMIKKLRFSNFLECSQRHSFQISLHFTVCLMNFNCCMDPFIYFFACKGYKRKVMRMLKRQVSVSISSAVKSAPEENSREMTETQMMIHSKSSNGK

The experiment addresses G-protein coupled receptor 183 (Homo sapiens) (UniProt P32249). Nature of the experiment: EBI2 agonist activity of antagonist hits, confirmation, counter-screen for EBI2 antagonist project, cell-based, single concentration, agonist mode, luminescence (AID 652000). The note with it: EBI2-expressing cells, 60 min, at 5 µM, active compounds read high, 0% vehicle, 100% 7α,25-dihydroxycholesterol control. In short, it runs like this: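 System: beta-arrestin recruitment reporter cells, agonist mode. Amount: 1500 cells in each well. Probe or stimulus: no added oxysterol for test compounds. Compound: single concentration, 2.5 nL of 10 mM stock. Timing: 37°C overnight seeding and 60-min compound, 25°C dark 60-min detection. Signal: luminescence. Benchmarks: 7alpha,25-OHC positive control.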
With `O=C(NCc1ccc(Cl)cc1)C1CCN(S(=O)(=O)c2cccs2)CC1`, the activation was 0.21%.
On to `O=C(CCNS(=O)(=O)c1ccccc1)NCCSc1ccc(Br)cc1`, for which the activation is -1.84%.
On to `Cc1ccc(O/C=C2\OC(=O)c3ccccc32)cc1`, for which the activation was -0.84%.
Under `O=C(COc1ccc2ccccc2c1)N1CCN(C(=O)c2cccs2)CC1` stands 0.16%; under `COc1ccc(/C=C/C(=O)c2ccc(OC)cc2O)cc1`, -0.61%; under `Fc1ccc(N2CCN(Cc3cnc(Oc4ccc(Br)cc4)s3)CC2)cc1`, 1.8%.
Turning to `CCOC(=O)N1CCN(C(=O)COc2ccc(Cl)cc2C)CC1`, the activation is 0.57%.
For the compound `CN(Cc1ccc(F)cc1)C(=O)COc1ccc2ccccc2c1`, the activation was 0.62%.
Turning to `Cc1ccc(S(=O)(=O)N2CCN(C(=O)CSc3cc(C)ccc3C)CC2)c(C)c1`, the activation was 1.03%.
Turning to `Cc1ccc2oc(=O)c3cnn(CC(=O)N(Cc4ccco4)C4CCCCC4)c3c2c1`, the activation is -0.75%.
Under `Cc1cc(C)cc(Oc2nc3c(C)cccn3c(=O)c2/C=C(\C#N)C(=O)NC2CCS(=O)(=O)C2)c1` (stereo not drawn) stands -1.11%; under `Cc1cc(Cl)c2oc(C(=O)N3CCC(O)(c4ccccc4)CC3)c(C)c2c1`, -0.43%.
Take `COc1ccc(CNC(=O)CN(c2ccc(OC)c(Cl)c2)S(=O)(=O)c2ccc(C)cc2)cc1`: the activation was -1.61%.
For `Cc1ccc(N2CC(C(=O)Nc3ccc(S(=O)(=O)N4CCCC4)cc3)CC2=O)cc1C` (stereo not drawn), the activation is 1.21%.
The figure for `O=C(C(c1ccccc1)c1ccccc1)N1CCN(CC(O)COc2ccccc2)CC1` (stereo not drawn) is -0.02%; for `O=C(CC(c1ccccc1)c1ccccc1)NCC(O)c1ccc([N+](=O)[O-])cc1` (stereo not drawn) it is -0.61%.
The figure for `Cc1ccc(S(=O)(=O)N2CCN(CC(=O)N/N=C/c3ccc(Br)s3)CC2)cc1` is 0.71%; for `N#CC(=C1CCCC1)c1nc(-c2ccc(Cl)cc2)cs1` it is -0.93%.
Under `Cc1cc(OCC(=O)N2CCN(c3ncccn3)CC2)ccc1Cl` stands 1.39%; under `O=C(/C=C/c1ccc(Cl)cc1)N1CCN(c2ccccc2[N+](=O)[O-])CC1`, 1.03%.
As for `O=C(Nc1ncc2c(n1)CC(c1ccco1)CC2=O)c1ccc(Cl)cc1` (stereo not drawn), the activation is 1.34%.
Consider `CCOc1ccc(CCN2C(=S)N([C@@H](CC(C)C)CN3CCC[C@@H]3CN3C(=S)NC[C@@H]3Cc3ccc(O)cc3)C[C@@H]2Cc2ccc(O)cc2)cc1`, for which the activation is -0.93%.
Take `COc1ccc(OCC(=O)N2CCN(C(=O)COc3ccccc3)CC2)cc1`: the activation was -0.25%.
Regarding `O=C(NNC(=O)c1ccc2ccccc2c1)c1ccc(Cl)cc1`, the activation was 0.21%.
Turning to `COc1cccc(-c2cc(C(=O)N3CCN(c4ccccc4OC)CC3)no2)c1`, the activation was -0.66%.
`COc1ccc(-c2cc(C3CCN(c4ncccc4[N+](=O)[O-])CC3)[nH]n2)cc1`: the activation is -0.52%.
The figure for `FC(F)(F)Oc1ccccc1C(c1nnnn1C1CCCCC1)N1CCN(C/C=C/c2ccccc2)CC1` (stereo not drawn) is 2.25%.
For `Cc1ccc(OCC(=O)N2CCN(C(=O)c3cccnc3)CC2)cc1`, the activation was 0.16%.
The figure for `CC1CCc2sc3nc(N4CCN(CCO)CC4)n4ncnc4c3c2C1` (stereo not drawn) is 1.12%.
The figure for `Cc1nc2ccc(C(=O)N3CCN(c4ccccc4)CC3)cc2s1` is -1.39%; for `Cc1cs/c(=N\N=C\c2ccc(O)cc2)n1Cc1ccco1` it is -0.2%; for `CCOc1ccc(CN(Cc2ccco2)S(=O)(=O)c2ccc(-n3cnnn3)c(OC)c2)cc1` it is 0.3%.
Regarding `Fc1ccccc1/C=N/Nc1cc(N2CCCCC2)ncn1`, the activation is -1.29%.
In the case of `CC(C)Cn1c(N2CCN(C(=O)/C=C/c3ccccc3)CC2)nc2ccccc21`, the activation was -1.2%.
The figure for `COc1cccc(NC(=O)Cn2c3ccccc3c3nc4n(c(=O)c32)CCS4)c1` is -1.89%.
Regarding `Cc1ccc(OCCNC(=O)CCNS(=O)(=O)c2ccc(Br)cc2)cc1`, the activation is -0.93%.
Consider `CCN(CC(=O)NCc1cccs1)C(=O)/C=C/c1ccc(C)cc1`, for which the activation was 0.57%.
`Cc1cccc(N2CCN(C(=O)c3cc4c(=O)[nH]c5ccccc5c4n3C)CC2)c1C`: the activation is 2.57%.
As to `O=C(COc1ccc2c(c1)CCC2)N1CCN(c2ccc(F)cc2)CC1`, the activation is -1.43%.
For `O=C(COc1ccc(Cl)cc1)N1CCN(c2cccc(C(F)(F)F)c2)CC1`, the activation was 1.62%.
The figure for `Cc1nc(-c2ccccc2)sc1C(=O)/C=C/c1ccccc1` is 1.39%; for `N#Cc1ccc(C(c2nnnn2CCc2ccccc2)N2CCCCCC2)cc1` (stereo not drawn) it is 0.07%.
The figure for `COc1ccccc1N1CCN(C(=O)c2cc(=O)c3cc(C)ccc3o2)CC1` is 0.39%; for `O=C(c1cc2cc(F)ccc2[nH]1)N1CCN(c2ccc(F)cc2)CC1` it is 1.94%.
The figure for `COc1ccc(NC(=O)N2CCC(Cc3ccccc3)CC2)cc1` is -0.34%.
As for `Cc1ccc(-c2nn(-c3ccccc3)cc2/C=C/C(=O)Nc2cccc(S(N)(=O)=O)c2)cc1`, the activation was 1.07%.
Under `Cc1cccc(NC(=O)CN2CCN(C(=O)C3CCN(C(=O)/C=C/c4ccccc4)CC3)CC2)c1C` stands -0.88%; under `Cc1ccc2oc(=O)c3cnn(CC(=O)N4CCCCCC4)c3c2c1`, -0.61%.
The figure for `CC(=O)c1nn(-c2ccc(C)cc2)cc1C(=O)c1cccc(Br)c1` is 1.07%; for `COc1ccc([C@H]2CC(=O)C=C(c3ccc(C)cc3)C2)cc1` it is 1.12%.
With `CCOc1ccc(C(C)=O)cc1COC(=O)c1cnc(Cl)c(Cl)c1`, the activation is -0.57%.
The figure for `O=C(c1cc2ccccc2s1)N1CCN(c2ccccn2)CC1` is -1.48%.
Consider `CCC1Nc2ncnc(N3CCN(c4ccccc4)CC3)c2N(Cc2ccc(Cl)cc2)C1=O` (stereo not drawn), for which the activation is -4.52%.
The figure for `CC1(Cc2ccccc2C#N)C(=O)Nc2ccc(-c3ccc4[nH]ccc4c3)cc21` (stereo not drawn) is -0.66%; for `O=C(c1cc2ccccc2o1)N1CCN(S(=O)(=O)c2ccc(Cl)s2)CC1` it is 0.16%; for `COc1ccc(Nc2cc(Sc3ccc(OC)cc3)ncn2)cc1` it is -0.07%.
Turning to `COc1ccc(-n2c(Cc3cccn3C)nnc2SCC(=O)Nc2cc(C)cc(C)c2)cc1`, the activation was 0.66%.
Turning to `COc1ccc([C@H]2CC(=O)C=C(/C=C/c3ccc(Cl)cc3)C2)cc1`, the activation was -0.43%.
For `COc1ccccc1CCNC(=O)C1CCN(C(=O)/C=C/c2ccccc2)CC1`, the activation is -0.16%.
Under `COc1ccc(C(c2nnnn2C2CCCC2)N2CCN(C/C=C/c3ccccc3)CC2)cc1` (stereo not drawn) stands -0.25%; under `CN1CCc2ccccc2C1Cc1ccccc1NC(=O)c1sc2ccccc2c1Cl` (stereo not drawn), -0.98%; under `Cc1ccc(-n2ncc3c(=O)n(-c4ccc(C)c(C)c4)c(-c4ccco4)nc32)cc1`, -1.66%.
Turning to `O=C(Nc1ccc(S(=O)(=O)N2CCCCC2)cc1)C1CC(=O)N(c2ccc(F)cc2)C1` (stereo not drawn), the activation is 0.98%.
The figure for `O=C(c1cc(=O)c2ccccc2o1)N1CCN(c2ccccc2)CC1` is 2.48%; for `CCCC1CCC(=NNC(=S)NCCc2ccccc2)CC1` (stereo not drawn) it is -1.07%.
For the compound `Cc1cccc(N=C2NC(=O)/C(=C/c3cn(C)c4ccccc34)S2)c1`, the activation is -0.07%.
As to `COc1ccc(-c2cc(NC=O)c3ncc(-c4cccc(C(=O)N(C)C)c4)n3c2)c(OC)c1`, the activation is -1.02%.
The figure for `Cc1ccc(CSCCNC(=O)CN(c2ccc(F)cc2)S(C)(=O)=O)cc1` is 0.84%.
The figure for `CC(C)N(Cc1ccccc1)C(=S)Nc1ccc(OC(F)F)cc1` is 0.07%; for `CC(C)Cc1ccc(-c2cc3nc(NCc4cccc(Cl)c4)ccn3n2)cc1` it is -1.2%.
Regarding `CCOC(=O)N1CCN(C(=O)CSc2ccc(Cl)cc2)CC1`, the activation was 2.07%.
Regarding `Cc1ccc(SCC(=O)N2CCN(c3ccc(F)cc3)CC2)cc1`, the activation is 4.12%.
As for `CC(=O)/C(=N\Nc1ccc(Cl)cc1Cl)Sc1cccc2cccnc12`, the activation is -1.34%.
As to `O=C(NCc1ccc(Cl)cc1)c1cc(=O)nc2sc(-c3ccccc3)nn12`, the activation is -0.48%.
Consider `COc1ccc(OC)c(C(=O)c2coc3ccc(O)c(CN4CCOCC4)c23)c1`, for which the activation was 0.62%.
Under `O=C(/C=C/c1cccc(C(F)(F)F)c1)N1CCN(c2ccccn2)CC1` stands -0.93%.
The figure for `Cc1cccc(OCC(O)CN2CCN(S(=O)(=O)c3ccc(C)cc3C)CC2)c1` (stereo not drawn) is -0.98%.
`COc1ccc(-c2cn(-c3ccc(OC)cc3)c(=S)[nH]2)cc1`: the activation is 1.66%.
Turning to `O=C(CSc1ccccc1)Nc1cc(Cl)ccc1Oc1ccccc1`, the activation is -1.48%.
The figure for `CCC(C)(C)NC(=O)c1cc([N+](=O)[O-])ccc1N1CCCCC1` is -1.43%; for `CCOC(=O)N1CCN(C(=O)COc2ccc(Br)cc2)CC1` it is 1.84%; for `O=C(NCCNc1ccc([N+](=O)[O-])cc1)c1cccc2c(Br)cccc12` it is 0.12%.
The figure for `COc1ccccc1N1CCN(C(=O)c2cc(-c3ccc(Br)cc3)on2)CC1` is 1.43%; for `Cc1cccc(C)c1-n1nnnc1C(CCc1ccccc1)N1CCN(C/C=C/c2ccccc2)CC1` (stereo not drawn) it is -1.39%; for `O=C(CCc1ccccc1)NNC(=O)COc1ccc(Cl)cc1` it is 0.21%.
Regarding `COc1ccc(-c2nc(N)ncc2-c2ccc(Cl)cc2)c(O)c1`, the activation is 1.03%.
`COc1cc(/C=C(\C#N)C(=O)Nc2ccc3ccccc3c2)c([N+](=O)[O-])cc1OC`: the activation is -0.75%.
As to `O=C(COc1ccc(Cl)cc1)N1CCN(S(=O)(=O)c2ccc(Cl)cc2)CC1`, the activation was 1.62%.
